Data taken from paper PMC4133170 (Biochimica et biophysica acta, 2014).

What was measured:
[1] = tested on: RAGE; experiment: Western blot of RAGE expression in hCMEC/D3 cells; type: cell-based, human; conditions: 24 h, 100 nM monomeric Aβ40 or 50 nM Aβ42 oligomers, n = 3
Procedure, shortened: (§1)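 hCMEC/D3 cells (1 × 10⁶ per 100 mm dish) grown to 70% confluence, then given 24 h of control media, 100 nM Aβ40 monomer, 50 nM Aβ42 oligomer or both. Lysed in RIPA with protease inhibitors; 25 μg protein on 8% Bis-Tris/MOPS gel, nitrocellulose, 2% BSA block. Overnight primary: LRP1 1:1500, RAGE 1:200, GAPDH 1:3000. HRP secondary 1:5000; bands quantified; three independent blots.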

[2] = tested on: LRP1; experiment: Western blot of LRP1 expression in hCMEC/D3 cells; type: cell-based, human; conditions: 24 h, 100 nM monomeric Aβ40 or 50 nM Aβ42 oligomers, n = 3
Procedure, shortened: as §1

[3] = tested on: hCMEC/D3 cells; experiment: MTT cytotoxicity assay; type: cell-based, human
[4] = tested on: LRP1; conditions: in vivo administration of 100 μg over 26 h, FVB wild type mice; cited from earlier work

| Substance | alteration in RAGE protein expression [1] | reduction of LRP1 expression [2] | decrease in viability of hCMEC/D3 (MTT) ([3]; 24 h treatment with 250 nM Aβ40 monomer, mean of n = 3 independent experiments) | MTT assay result versus control ([3]; 24 h treatment, Aβ40 monomers at 50 and 100 nM, n = 3) | LRP1 expression in brain tissue [4] |
| --- | --- | --- | --- | --- | --- |
| Aβ40 monomer: synthetic Aβ40 peptide (AnaSpec), HFIP film dissolved in media and used immediately | did not show any significant alterations | not observed | 14–17% | comparable to control treated cells |  |
| Aβ42 monomers: human sequence Aβ42 monomers administered in vivo in a cited study |  |  |  |  | significant reduction in LRP1 expression |
